PRMT1 FP inh = PRMT1 methyltransferase inhibitors, primary screen, biochemical, fluorescence polarization; Protein arginine N-methyltransferase 1 (Homo sapiens), Q99873; recombinant PRMT1, activity-based probe fluorescence polarization; inhibition, % at 2.79 µM; hit rate 1.3% among 370,000;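 active = inhibition above about 21% made by adding two undisclosed values, limit read from the data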
PAD4 FP inh = human PAD4 inhibitors, primary screen, biochemical, fluorescence polarization, 1536-well format; hit rate 0.41% among 330,000; inhibition, % at 6.36 µM; Protein-arginine deiminase type-4 (Homo sapiens), Q9UM07; recombinant PAD4, RCA probe fluorescence polarization;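 active = percent inhibition above a cutoff equal to the mean of all tested compounds plus 3 SD, cut at about 15% in these data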;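 note: 0% = PAD4 with RCA probe and DMSO and 100% = probe without PAD4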
SIAE inh = human SIAE inhibitors, primary screen, biochemical, fluorescence polarization, FP-Rh probe, 1536-well HTS; Sialate O-acetylesterase (Homo sapiens), Q9HAT2; SIAE FP-Rh probe binding; inhibition, % at 9.66 µM; hit rate 0.69% among 370,000; AID 1053197, 2014;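 active = inhibition above a cutoff: mean of compounds within the control limits plus 3 SD of those, cut at about 17% in these data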;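 note: 0% = plate median of compound wells and 100% = probe without SIAE protein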
GSTO1 inh = inhibitors of recombinant GSTO1, primary screen, counter-screen for RBBP9 inhibitor project, biochemical, fluorescence polarization; activity-based probe fluorescence polarization; inhibition, % at 5.96 µM; hit rate 1.1% among 300,000;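 active = inhibition above the campaign mean inhibition plus 3 SD, cut at about 35% in these data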;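 note: 0% = GSTO1-1 with DMSO and 100% = wells lacking GSTO1-1 enzyme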
Target sequence (P78417 whole entry, looked up): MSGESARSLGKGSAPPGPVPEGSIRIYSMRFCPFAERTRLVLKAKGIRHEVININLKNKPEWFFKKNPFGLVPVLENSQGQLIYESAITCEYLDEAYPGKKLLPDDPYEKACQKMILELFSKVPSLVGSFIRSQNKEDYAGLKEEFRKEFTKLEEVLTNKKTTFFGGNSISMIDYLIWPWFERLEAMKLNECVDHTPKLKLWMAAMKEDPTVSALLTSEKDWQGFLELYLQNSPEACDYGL
RBBP9 inhibitor = human RBBP9 inhibitors, primary screen, biochemical, fluorescence polarization, FP-Rh probe, HTS | AID 1515, 2009 | Serine hydrolase RBBP9 (Homo sapiens), O75884 | inhibition, % at 7.94 µM | hit rate 0.2% among 220,000 | recombinant RBBP9;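 active = inhibition above the campaign mean of all tested compounds plus 3 SD, cut at about 14% in these data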;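 note: plate controls were DMSO wells with RBBP9 for no effect and wells lacking RBBP9 protein for full effect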
Target sequence (O75884 whole entry, looked up): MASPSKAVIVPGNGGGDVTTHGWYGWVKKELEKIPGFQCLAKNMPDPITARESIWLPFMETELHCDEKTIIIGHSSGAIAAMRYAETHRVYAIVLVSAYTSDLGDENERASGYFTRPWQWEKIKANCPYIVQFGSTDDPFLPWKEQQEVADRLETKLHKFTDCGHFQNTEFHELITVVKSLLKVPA
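Measured by: FP readout at 525/598 nm; material: recombinant human RBBP9; also added: Serine-hydrolase probe FP-Rh, 375 nM pre-mixing; medium: Tris buffer pH 8.0, NaCl, Pluronic; replication: one well per compound; doses: one concentration, 7.94 µM nominal, 0.794% DMSO; timing: preincubation 30 min plus labeling 45 min at 25 °C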
SIAE inh conf = human SIAE inhibitors, retest, confirmation, biochemical, fluorescence polarization, FP-Rh probe, triplicate; shares compounds with SIAE inh; AID 1117263, 2014; inhibition, % at 9.66 µM; SIAE FP-Rh activity-based probe; hit rate 13% among 2,300;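 active = mean inhibition of the replicates above the hit cutoff set in the primary screen, cut at about 17% in these data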;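 note: 0% = SIAE with DMSO and probe and 100% = probe without SIAE; inhibitors lower polarization as more probe stays unbound to SIAE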
Active calls of the source: *; x = no result shown. Shown are actives, neighbours in structure and some others; about 2.7% of the full set was active somewhere.

SMILES	PRMT1 FP inh	PAD4 FP inh	SIAE inh	GSTO1 inh	RBBP9 inhibitor	SIAE inh conf
CCN1CCN(c2ccc(S(=O)(=O)N3CCCCC3)cc2NC(=O)c2cccc(OC(F)F)c2)CC1	-0.9	1.4	20.5*	-5.8	x	7.0
CCN1C(=O)/C(=C2\SC(=S)N(NC(=O)c3ccccc3O)C2=O)c2ccccc21	9.1	1.4	19.4*	-1.5	4.6	25.7*
O=S(=O)(c1ccc(Cl)c(NC(=S)N/N=C/c2ccc(O)cc2)c1)N1CCOCC1	-1.4	-0.7	17.9*	-3.6	-7.2	5.0
Cc1nc(NS(=O)(=O)c2ccccc2)sc1NC(=O)Nc1ccc(Cl)cc1	7.4	-9.1	17.6*	9.2	-2.2	27.3*
CCN(CC(=O)Nc1c(C(=O)OC)[nH]c2ccc(Cl)cc12)c1ccc2c(c1)OCO2	7.8	-1.4	21.2*	10.9	4.2	12.9
Cn1c(=O)[nH]c(=O)c2c1[nH]c(=S)n2CCCc1ccccc1	1.8	x	0.6	x	x	x
Nc1ncnc2c1ncn2[C@@H]1O[C@H](C(=O)N[C@@H](CCc2ccccc2)C(=O)N2CCN(CC(=O)N3CCCC3)CC2)[C@@H](O)[C@H]1O	3.3	x	28.9*	x	x	120.7*
CSc1ccccc1OCc1cc(C(=O)NC(C)c2cnn(C)c2)no1 (stereo not drawn)	-3.1	-2.2	4.8	-0.5	x	x
O=C(CN1CCN(c2ccc(O)cc2)CC1)Nc1cc(S(=O)(=O)N2CCCCC2)ccc1Cl	9.6	-7.0	20.8*	23.2	-4.8	2.2
NCc1csc(NC(=O)Nc2cccc(C(F)(F)F)c2)n1	2.1	x	-1.3	x	x	x
COc1ccc(N(CN2C(=O)c3ccccc3C2=O)C(=O)COc2ccc(Cl)cc2Cl)cc1	-1.0	-2.6	-8.0	-0.3	-4.3	x
O=[N+]([O-])c1cc2oc3c(c2c(C=NCc2ccccc2)c1O)CCCC3	7.8	-3.9	27.5*	8.4	-5.1	-9.8
CCN(CC)S(=O)(=O)c1ccc(C(=O)NCCSc2c[nH]c3ccccc23)cc1	1.1	-2.3	18.9*	1.5	-6.9	0.0
Cc1cc(Br)ccc1NC(=O)C(C)c1ccc([N+](=O)[O-])cc1 (stereo not drawn)	-0.5	-7.9	1.9	19.6	-14.6	x
O=C(c1ccccc1)c1c[nH]c2ccccc12	-3.3	x	1.5	x	x	x
CC1=C([N+](=O)[O-])C(c2cccc(Br)c2)C2=C(N1)c1ccccc1C2=O (stereo not drawn)	8.6	-6.2	28.1*	-16.5	-6.2	-2.3
O=C1CSC(=S)N1c1ccc(F)cc1	x	-10.5	x	-0.2	x	x
CN(C)c1cccc2c(S(=O)(=O)NC(=O)[C@H]3O[C@@H](n4cnc5c(N)ncnc54)[C@H](O)[C@@H]3O)cccc12	4.5	x	55.8*	x	x	53.0*
O=C(CSc1nc2ccncc2[nH]1)Nc1ccccc1C(F)(F)F	-0.3	5.9	-2.9	12.6	-7.9	x
COC(=O)c1cc2occc2n1CC(=O)Nc1ccc(OC)c(OC)c1OC	0.6	-0.7	4.7	-0.9	3.0	x
Oc1ccccc1N=Nc1nc(-c2ccccc2)c(-c2ccccc2)[nH]1	2.5	-6.1	17.3*	-11.8	-5.0	-3.1
COc1cc(/C=N/NC(=O)C2COc3ccccc3O2)ccc1O (stereo not drawn)	4.0	0.8	20.0*	9.4	-2.7	7.9
O=c1oc2c(CN3CCOCC3)c(O)ccc2c2c1CCCC2	0.9	1.8	3.1	-0.1	-4.8	x
Cc1ccc(C(=O)N2CC=C(c3ccccc3)CC2)s1	1.5	5.0	19.4*	-5.8	x	0.2
NS(=O)(=O)c1cccc(NC(=O)CC2(CC(=O)O)CCCC2)c1	-1.8	-2.5	36.5*	0.2	x	-1.0
SMILES	PRMT1 FP inh	PAD4 FP inh	SIAE inh	GSTO1 inh	RBBP9 inhibitor	SIAE inh conf
CCCCc1cc(=O)oc2c(CN3CCCC3)c(O)c(Cl)cc12	1.7	-8.4	9.2	-4.1	1.6	x
COc1ccc(OC)c([N+](=O)[O-])c1C(N)=O	7.5	-7.3	33.0*	18.6	5.7	1.9
CC(C)CN=Cc1c(O)c([N+](=O)[O-])cc2oc3c(c12)CCCC3	10.5	6.2	24.2*	20.9	3.5	1.1
CN(Cc1ccc2c(c1)CCCN2C)C(=O)[C@H]1O[C@@H](n2cnc3c(N)ncnc32)[C@H](O)[C@@H]1O	10.8	x	58.6*	x	x	46.8*
CC(=O)Nc1ccc(NC(=O)c2ccccc2C)cc1	1.8	-1.1	18.2*	4.0	0.8	3.7
O=Nc1c(O)[nH]c2ccc(F)cc12	0.2	0.6	22.6*	4.9	9.9	21.9*
COc1ccc(C(=O)NNC(=O)c2cccc3ccccc23)cc1	-0.1	x	4.4	x	x	x
COc1ccc(CNC(=O)c2ccc(NC(=O)CC3SC(N4CCCC4)=NC3=O)cc2)cc1 (stereo not drawn)	0.7	1.8	-5.5	7.7	6.2	x
Cc1ccc(S(=O)(=O)N2CCN(CC(=O)Nc3ccc([N+](=O)[O-])cc3)CC2)cc1C	-1.1	-4.0	3.6	-4.2	-9.9	x
CC[C@H](CCCc1ccc(OC)cc1)CCC(=O)N(c1ccccc1)c1ccccc1	-1.2	x	-1.1	x	x	x
CC(C)N(Cc1ccccc1)S(=O)(=O)c1cccs1	-1.8	0.0	-1.8	0.5	x	x
C/C(=N\O)c1cc(Cl)cc(Cl)c1O	0.7	10.4	24.8*	6.5	6.6	30.3*
CC(=O)Nc1ccc2c(c1)Cc1ccc(Cl)cc1-2	-1.2	x	-8.1	x	x	x
CCOc1cc(/C=N/Nc2ccc(S(=O)(=O)Nc3ccccc3C(=O)O)cc2[N+](=O)[O-])cc(Cl)c1O	0.7	x	31.9*	x	x	16.1
CC(C)C[C@H]1CN([C@@H](CC(C)C)CN2CCC[C@H]2CN2C(=O)C(=O)NC[C@@H]2Cc2ccc(O)cc2)C(=O)C(=O)N1CCc1ccccc1	-0.2	x	19.6*	x	x	9.6
Oc1cccc(/C=N/N=C/c2cccc(O)c2O)c1O	14.4	1.9	-11.6	19.5	x	x
CCCC(=O)NC(c1ccc(Cl)cc1Cl)c1ccc2cccnc2c1O (stereo not drawn)	-4.5	-1.4	14.6	3.2	x	x
Cc1cnc(CN(C)C(=O)c2ccc3oc(Cc4ccc(Cl)cc4)nc3c2)[nH]1	-2.8	-2.5	17.6*	-2.6	x	0.3
CCOC(=O)c1sc(NC(=O)CSc2nnnn2-c2ccccc2)nc1C	0.0	-1.6	-7.3	-6.4	-7.5	x
O=C(O)c1cccc(Nc2ccc3nonc3c2[N+](=O)[O-])c1	12.7	-3.2	-4.8	1.9	x	x
O=C(CSc1nc2ccccc2c(=O)[nH]1)c1ccc(O)cc1O	2.6	x	3.5	x	-6.1	x

Screens deposited in PubChem BioAssay by The Scripps Research Institute Molecular Screening Center.
